Measured values published in ChEMBL document CHEMBL5356993, “Novel pyrazolo[3,4-d]pyrimidine derivatives: design, synthesis, anticancer evaluation, VEGFR-2 inhibition, and antiangiogenic activity” (RSC Med Chem, 2023).

How the values were obtained:
Type in all cases: functional
Conditions in all cases: read-out: GI
OVCAR-5 = assay: Antiproliferative activity against human OVCAR-5 cells assessed as cell growth inhibition at 10 uM incubated for 48 hrs by SRB assay relative to control
Summary of the method: (§1)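 Cells plated in 96-well plates at […] cells/well and preincubated 24 h at 37 °C, 5% CO2. Time-zero plates were TCA-fixed. Compound was diluted in medium with 50 µg/mL gentamicin and cells exposed for 48 h. Adherent cells fixed with 10% final TCA; suspension cells with 16% final TCA. Plates stained with 0.4% SRB in 1% acetic acid, dye solubilized in 10 mM Trizma, absorbance read at 515 nm. Percent growth calculated against time-zero and control.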

SF-295 = assay: Antiproliferative activity against human SF-295 cells assessed as cell growth inhibition at 10 uM incubated for 48 hrs by SRB assay relative to control; summary of the method: as §1
HOP-92 = assay: Antiproliferative activity against human HOP-92 cells assessed as cell growth inhibition at 10 uM incubated for 48 hrs by SRB assay relative to control; summary of the method: as §1
NCI-H522 = assay: Antiproliferative activity against human NCI-H522 cells assessed as cell growth inhibition at 10 uM incubated for 48 hrs by SRB assay relative to control; summary of the method: as §1
UACC-257 = assay: Antiproliferative activity against human UACC-257 cells assessed as cell growth inhibition at 10 uM incubated for 48 hrs by SRB assay relative to control
Summary of the method: (§2)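 Cells pre-incubated 24 h at 37°C, 5% CO2, then exposed to compound (DMSO stock diluted in medium with 50 µg/mL gentamicin) for 48 h. Adherent cells fixed with cold TCA (final 10%, 60 min, 4°C); suspension cells fixed with 16% TCA final. Stained with 0.4% SRB in 1% acetic acid for 10 min, dye solubilized in 10 mM Trizma base, absorbance read at 515 nm. Growth calculated against time-zero and untreated control plates.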

SK-MEL-2 = assay: Antiproliferative activity against human SK-MEL-2 cells assessed as cell growth inhibition at 10 uM incubated for 48 hrs by SRB assay relative to control; summary of the method: as §1
TK-10 = assay: Antiproliferative activity against human TK-10 cells assessed as cell growth inhibition at 10 uM incubated for 48 hrs by SRB assay relative to control; summary of the method: as §2
A498 = assay: Antiproliferative activity against human A498 cells assessed as cell growth inhibition at 10 uM incubated for 48 hrs by SRB assay relative to control; summary of the method: as §1
NCI-H226 = assay: Antiproliferative activity against human NCI-H226 cells assessed as cell growth inhibition at 10 uM incubated for 48 hrs by SRB assay relative to control; summary of the method: as §1
CCRF-CEM = assay: Antiproliferative activity against human CCRF-CEM cells assessed as cell growth inhibition at 10 uM incubated for 48 hrs by SRB assay relative to control; summary of the method: as §1
SK-MEL-28 = assay: Antiproliferative activity against human SK-MEL-28 cells assessed as cell growth inhibition at 10 uM incubated for 48 hrs by SRB assay relative to control; summary of the method: as §1
KM12 = assay: Antiproliferative activity against human KM12 cells assessed as cell growth inhibition at 10 uM incubated for 48 hrs by SRB assay relative to control; summary of the method: as §1
Hs-578T = assay: Antiproliferative activity against human Hs-578T cells assessed as cell growth inhibition at 10 uM incubated for 48 hrs by SRB assay relative to control; summary of the method: as §1
U-251 = assay: Antiproliferative activity against human U-251 cells assessed as cell growth inhibition at 10 uM incubated for 48 hrs by SRB assay relative to control; summary of the method: as §2
SK-MEL-5 = assay: Antiproliferative activity against human SK-MEL-5 cells assessed as cell growth inhibition at 10 uM incubated for 48 hrs by SRB assay relative to control; summary of the method: as §1
SW-620 = assay: Antiproliferative activity against human SW620 cells assessed as cell growth inhibition at 10 uM incubated for 48 hrs by SRB assay relative to control; summary of the method: as §2
OVCAR-3 = assay: Antiproliferative activity against human OVCAR-3 cells assessed as cell growth inhibition at 10 uM incubated for 48 hrs by SRB assay relative to control; summary of the method: as §1
M14 = assay: Antiproliferative activity against human M14 cells assessed as cell growth inhibition at 10 uM incubated for 48 hrs by SRB assay relative to control; summary of the method: as §1
HT-29 = assay: Antiproliferative activity against human HT-29 cells assessed as cell growth inhibition at 10 uM incubated for 48 hrs by SRB assay relative to control; summary of the method: as §1
SK-OV-3 = assay: Antiproliferative activity against human SK-OV-3 cells assessed as cell growth inhibition at 10 uM incubated for 48 hrs by SRB assay relative to control; summary of the method: as §1
HL-60(TB) = assay: Antiproliferative activity against human HL-60(TB) cells assessed as cell growth inhibition at 10 uM incubated for 48 hrs by SRB assay relative to control
Summary of the method: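 Cells were plated at […] cells/well and preincubated 24 h at 37°C, 5% CO2, with time-zero plates TCA-fixed. Compound was diluted from DMSO stock in medium with 50 µg/mL gentamicin, then exposed for 48 h. Settled suspension cells were fixed with 80% TCA (final 16%), stained with 0.4% SRB and solubilized in 10 mM Trizma, A515. Growth was taken relative to Tz and control.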

SF-539 = assay: Antiproliferative activity against human SF-539 cells assessed as cell growth inhibition at 10 uM incubated for 48 hrs by SRB assay relative to control; summary of the method: as §1
RXF 393 = assay: Antiproliferative activity against human RXF 393 cells assessed as cell growth inhibition at 10 uM incubated for 48 hrs by SRB assay relative to control; summary of the method: as §1

Compound	inhibition of growth at 10 µM (OVCAR-5)	inhibition of growth at 10 µM (SF-295)	inhibition of growth at 10 µM (HOP-92)	inhibition of growth at 10 µM (NCI-H522)	inhibition of growth at 10 µM (UACC-257)	inhibition of growth at 10 µM (SK-MEL-2)	inhibition of growth at 10 µM (TK-10)	inhibition of growth at 10 µM (A498)	inhibition of growth at 10 µM (NCI-H226)	inhibition of growth at 10 µM (CCRF-CEM)	inhibition of growth at 10 µM (SK-MEL-28)	inhibition of growth at 10 µM (KM12)	inhibition of growth at 10 µM (Hs-578T)	inhibition of growth at 10 µM (U-251)	inhibition of growth at 10 µM (SK-MEL-5)	inhibition of growth at 10 µM (SW-620)	inhibition of growth at 10 µM (OVCAR-3)	inhibition of growth at 10 µM (M14)	inhibition of growth at 10 µM (HT-29)	inhibition of growth at 10 µM (SK-OV-3)	further results
Cc1nc2c(cnn2-c2ccccc2)c(=O)n1-c1ccc(N2C(=O)C=CC2=O)cc1	< 15%	< 15%	< 15%	< 15%	< 15%	< 15%	< 15%	< 15%	< 15%	32.2%	< 15%	< 15%	< 15%	< 15%	< 15%	< 15%	< 15%	< 15%	< 15%	< 15%	inhibition of growth at 10 µM (HL-60(TB)): < 15%; inhibition of growth at 10 µM (SF-539): < 15%; inhibition of growth at 10 µM (RXF 393): < 15%
COc1ccc(/C=C/C(=O)c2ccc(-n3c(C)nc4c(cnn4-c4ccccc4)c3=O)cc2)cc1	< 15%	34.5%	< 15%	42.6%	25.4%	29.4%	< 15%	< 15%	29.4%	53.6%	< 15%	68.4%	< 15%	25.9%	72.3%	24.9%	39%	46.9%	28.5%	< 15%	inhibition of growth at 10 µM (HL-60(TB)): 55.3%; inhibition of growth at 10 µM (SF-539): 22.4%; inhibition of growth at 10 µM (RXF 393): 15.6%
Cc1nc2c(cnn2-c2ccccc2)c(=O)n1-c1ccc(/N=C2\C(=O)Nc3ccccc32)cc1	< 15%	24.7%	17.6%	16.8%	29.3%	< 15%	< 15%	< 15%	24.7%	37.8%	< 15%	< 15%	17.6%	39.6%	42.9%	< 15%	24.3%	18.8%	< 15%	19.6%	inhibition of growth at 10 µM (HL-60(TB)): < 15%; inhibition of growth at 10 µM (SF-539): 20.9%; inhibition of growth at 10 µM (RXF 393): 29%
CC(=O)Nc1ccc(-n2c(C)nc3c(cnn3-c3ccccc3)c2=O)cc1	< 15%	36.5%	17%	25%	41.7%	24.3%	20.4%	16.1%	33.5%	30.8%	< 15%	< 15%	< 15%	< 15%	77.4%	< 15%	< 15%	< 15%	< 15%	< 15%	inhibition of growth at 10 µM (HL-60(TB)): 28.3%; inhibition of growth at 10 µM (SF-539): 18.9%; inhibition of growth at 10 µM (RXF 393): < 15%
Cc1nc2c(cnn2-c2ccccc2)c(=O)n1-c1ccc(N2C(=O)c3ccccc3C2=O)cc1	< 15%	< 15%	< 15%	< 15%	< 15%	< 15%	< 15%	< 15%	< 15%	< 15%	< 15%	< 15%	< 15%	< 15%	< 15%	< 15%	< 15%	< 15%	< 15%	< 15%	inhibition of growth at 10 µM (HL-60(TB)): < 15%; inhibition of growth at 10 µM (SF-539): < 15%; inhibition of growth at 10 µM (RXF 393): < 15%
Cc1nc2c(cnn2-c2ccccc2)c(=O)n1-c1ccc(N)cc1	< 15%	27.1%	< 15%	< 15%	34.3%	17.8%	21.8%	16.8%	18%	21%	< 15%	< 15%	21.4%	< 15%	66.8%	< 15%	< 15%	< 15%	< 15%	< 15%	inhibition of growth at 10 µM (HL-60(TB)): < 15%; inhibition of growth at 10 µM (SF-539): 19.4%; inhibition of growth at 10 µM (RXF 393): < 15%
Cc1nc2c(cnn2-c2ccccc2)c(=O)n1-c1ccc(NC(=O)c2ccco2)cc1	< 15%	15.3%	< 15%	< 15%	< 15%	< 15%	< 15%	< 15%	< 15%	23.6%	< 15%	< 15%	< 15%	< 15%	23.1%	< 15%	< 15%	< 15%	< 15%	< 15%	inhibition of growth at 10 µM (HL-60(TB)): 19.8%; inhibition of growth at 10 µM (SF-539): < 15%; inhibition of growth at 10 µM (RXF 393): < 15%
Cc1nc2c(cnn2-c2ccccc2)c(=O)n1-c1ccc(NC(=O)c2ccc([N+](=O)[O-])cc2)cc1	< 15%	56.3%	< 15%	38.9%	50.8%	29.3%	31.5%	19.6%	50.8%	52.5%	18.2%	20.4%	23.1%	< 15%	82.4%	< 15%	< 15%	24.6%	21.6%	< 15%	inhibition of growth at 10 µM (HL-60(TB)): 54%; inhibition of growth at 10 µM (SF-539): 18.7%; inhibition of growth at 10 µM (RXF 393): 26.4%
